For test [1], the target named is T1, Muscarinic acetylcholine receptor M2 (Rattus norvegicus, UniProt P10980).
T1 sequence (P10980 whole entry): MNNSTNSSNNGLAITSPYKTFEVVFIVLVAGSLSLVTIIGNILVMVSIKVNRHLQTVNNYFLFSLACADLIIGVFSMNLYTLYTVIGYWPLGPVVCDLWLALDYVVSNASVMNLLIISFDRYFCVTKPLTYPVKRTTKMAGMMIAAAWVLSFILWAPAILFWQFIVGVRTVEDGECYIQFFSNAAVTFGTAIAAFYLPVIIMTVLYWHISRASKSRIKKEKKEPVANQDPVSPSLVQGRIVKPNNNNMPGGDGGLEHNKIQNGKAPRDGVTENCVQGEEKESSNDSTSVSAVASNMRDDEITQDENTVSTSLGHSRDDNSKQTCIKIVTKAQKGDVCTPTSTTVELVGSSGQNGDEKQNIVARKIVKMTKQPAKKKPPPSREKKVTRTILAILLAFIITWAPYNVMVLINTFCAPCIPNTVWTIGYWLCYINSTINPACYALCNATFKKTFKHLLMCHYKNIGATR
The experiment in a line: Binding affinity for rat heart muscarinic acetylcholine receptor M2 using [3H]quinuclidinyl benzilate.

Test [2] relates to Rattus norvegicus. The experiment in a line: Intravenous dose required to inhibit oxotremorine induced salivary secretion in urethane ([…] i.p.) anesthetized male wistar rats. Format: functional. As to conditions: for ED50: Rattus norvegicus, read-out: ID50 (the source's name).
For test [3], the species on record is Rattus norvegicus. The experiment in a line: Selectivity index calculated as ID50/ED30.
Test [4] deals with Rattus norvegicus. Put plainly: Intravenous dose required to inhibit rhythmic contraction of urinary bladder in urethane (1.0 g/kg s.c.) anesthetized female wistar rats. The format is functional. Summed up:
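Each rat received escalating intravenous doses, giving a dose–response curve per animal. The fall in intravesical pressure was read 5–10 min after each dose. ED30 is the dose that cut peak intravesical pressure by 30%. Values are means ± SEM.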

The test system of test [5] is Rattus norvegicus. The experiment in a line: M2 antagonism measured as effect (i.v.) on oxotremorine induced bradycardia in pithed rats. Format: functional. The method in brief:
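Bradycardia was evoked in pithed rats by an iv oxotremorine dose–response challenge, with compounds given 15 min beforehand. DR10 is the compound dose that shifts the oxotremorine curve 10-fold to the right. Values are reported with 95% confidence limits.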

The test system of test [6] is Rattus norvegicus. Put plainly: M1 antagonism measured as effect (i.v.) on McN-A343 induced pressor response in pithed rats. The format is functional. Particulars: iv, read-out: ID50 (the source's name). Summed up:
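Compounds were given iv 15 min before McN-A343 (3 μmol/kg iv) in pithed rats, with the pressor response recorded.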

The mark [7] stands for this setting: Rattus norvegicus, read-out: ED30.

Here are results for 18 compounds from ChEMBL document CHEMBL1140447, “Synthesis and antimuscarinic properties of quinuclidin-3-yl 1,2,3,4-tetrahydroisoquinoline-2-carboxylate derivatives as novel muscarinic receptor antagonists” (J Med Chem, 2005).

The structures appear in SMILES notation. Where “and” joins values, the source holds several entries; their conditions need not be identical. Equal entries are not always repeated. Some results are limits rather than exact numbers.

For orientation: Ki means a dissociation constant, usually derived from enzyme kinetics or from competition with a known ligand.

Take `O=C(O[C@@H]1CN2CCC1CC2)N1CCc2ccccc2[C@@H]1c1ccccc1`: the affinity in test [1] corresponds to a Ki of 3500 nM.
Consider `NC(=O)C(c1ccccc1)(c1ccccc1)[C@@H]1CCN(CCc2ccc3c(c2)CCO3)C1` [DARIFENACIN], for which the ED50 in test [2] was 0.11 mg/kg. For the same compound, in test [3], the Selectivity index is reported as 1.9. Also, the ED30 in test [4] (setting [7]) worked out at 0.058 mg/kg.
With `O=C(O[C@H]1CN2CCC1CC2)N1Cc2ccccc2C1c1ccccc1` (some centres not stated), in test [1], the Ki amounted to 440 nM. This lies in the sub-micromolar range.
With `O=C(O[C@H]1CN2CCC1CC2)N1CCc2ccccc2C1c1ccsc1` (single isomer, unassigned; 12b), the ED50 in test [2] turned out to be 1.3 mg/kg. The affinity in test [1] corresponds to a Ki of 110 nM. Also, in test [4] (setting [7]), the ED30 worked out at 0.24 mg/kg.
For `O=C(O[C@H]1CN2CCC1CC2)N1CCc2ccccc2C1c1cccs1` (some centres not stated), in test [1], the Ki is 13 nM and 93 nM.
Take `O=C(O[C@H]1CN2CCC1CC2)N1CCc2ccccc2C1c1ccsc1` (single isomer, unassigned; 12a): the ED50 in test [2] is 0.11 mg/kg. The affinity in test [1] corresponds to a Ki of 15 nM. Also, in test [4] (setting [7]), the ED30 is 0.016 mg/kg.
`O=C(O[C@H]1CN2CCC1CC2)N1C[C@@H](O)c2ccccc2[C@@H]1c1ccccc1` gave a Ki in test [1] of 850 nM. In other words, the sub-micromolar range.
Still for that read-out and setting: with `O=C(NC(c1ccccc1)c1ccccc1)OC1CN2CCC1CC2` (configuration not stated) the figure was 6.8 nM.
As for `O=C(O[C@H]1CN2CCC1CC2)N1C[C@H](O)c2ccccc2[C@H]1c1ccccc1`, affinity in test [1] was put at a Ki of 1700 nM.
`O=C(O[C@H]1CN2CCC1CC2)N1CCc2ccccc2[C@@H]1c1ccccc1` [SOLIFENACIN] came in with a DR10 in test [5] of 4.2 mg/kg. Moreover, the ED50 worked out at 2.1 mg/kg in test [2] and 2.8 mg/kg in test [6]. Moreover, in test [1], affinity was put at a Ki of 120 nM. Also, the ED30 in test [4] (setting [7]) was determined as 0.18 mg/kg.
Consider `CCN(CC)CC#CCOC(=O)C(O)(c1ccccc1)C1CCCCC1` (configuration not stated) [OXYBUTYNIN], for which, in test [5], the DR10 was 1.6 mg/kg. In addition, in test [2], the ID50 was found to be 0.17 mg/kg. Further, the results for the ED50 in test [2] and in test [6] were 0.17 mg/kg and 1.1 mg/kg, respectively. Also, the ED30 in test [4] and in test [4] (setting [7]) was 0.2 mg/kg in each case.
In test [1], `O=C(O[C@H]1CN2CCC1CC2)N1CCc2ccccc2C1c1ccccc1` (some centres not stated) returned a Ki of 28 nM.
For the compound `O=C(O[C@H]1CN2CCC1CC2)N1CC(O)c2ccccc2C1c1ccccc1` (some centres not stated), the Ki in test [1] was 1800 nM and 480 nM.
The same measure, in the same setting: with `O=C(O[C@H]1CN2CCC1CC2)N1Cc2ccccc2C(c2ccccc2)C1` (some centres not stated) the figure was greater than 1000 nM.
Consider `O=C(O[C@H]1CN2CCC1CC2)N1CCc2ccccc2[C@H]1c1ccccc1`, for which the ED50 in test [2] was 0.12 mg/kg. Affinity in test [1] was put at a Ki of 8.7 nM. The ED30 in test [4] (setting [7]) was determined as 0.036 mg/kg.
Turning to `O=C(O[C@@H]1CN2CCC1CC2)N1CCc2ccccc2[C@H]1c1ccccc1`, in test [1], the inhibition constant Ki worked out at 1600 nM.
In the case of `Cc1ccc(O)c([C@H](CCN(C(C)C)C(C)C)c2ccccc2)c1` [TOLTERODINE], the ED50 in test [2] was 0.26 mg/kg. Besides, in test [3], the Selectivity index is 4.3. The ED30 in test [4] (setting [7]) was 0.06 mg/kg.
For `O=C(O[C@H]1CN2CCC1CC2)N1CCc2ccccc2C1C1CCCCC1` (some centres not stated), the Ki in test [1] was 22 nM and 39 nM.
